From article PMC11865470 (Communications Biology, 2025)

Key:
Kir1.1 = molecular target: T1, Kir1.1 (Homo sapiens, UniProt P48048); assay: whole-cell patch-clamp, off-target channel, 10 μM compound; type: cell-based; conditions: vs 0.1% DMSO
T1 sequence (P48048 1-391): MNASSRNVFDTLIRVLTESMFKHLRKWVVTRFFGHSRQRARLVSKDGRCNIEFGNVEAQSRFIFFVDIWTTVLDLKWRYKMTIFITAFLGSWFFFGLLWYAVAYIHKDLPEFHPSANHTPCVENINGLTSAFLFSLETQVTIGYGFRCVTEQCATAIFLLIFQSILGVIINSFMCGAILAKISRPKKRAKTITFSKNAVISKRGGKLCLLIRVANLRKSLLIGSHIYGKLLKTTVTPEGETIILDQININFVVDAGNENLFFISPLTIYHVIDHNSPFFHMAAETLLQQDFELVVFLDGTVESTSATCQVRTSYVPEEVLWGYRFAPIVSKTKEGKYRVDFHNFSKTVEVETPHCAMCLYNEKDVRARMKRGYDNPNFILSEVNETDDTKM
How it was run: (§1)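 Kir channels in transfected HEK293T cells, whole-cell. Pipette (mM): 135 KCl, 2 MgCl2, 10 HEPES, 1 EGTA, 4 Na2-ATP, pH 7.3. Bath (mM): 135 NaCl, 5 KCl, 1.5 CaCl2, 1 MgCl2, 10 HEPES, 10 glucose, pH 7.4. 0.1% DMSO bath applied before 10 μM test compound. Inhibition ratios compared by unpaired t-test, n = 5.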

NaV1.3 = NaV1.3 (Rattus norvegicus, UniProt P08104); assay: whole-cell patch-clamp, off-target channel, 10 μM compound; type: cell-based; conditions: vs 0.1% DMSO
How it was run: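 NaV channels, transiently transfected HEK293T cells, whole-cell, 16–24 h after seeding. Pipette (mM): 140 CsF, 1 EGTA, 10 NaCl, 10 HEPES, pH 7.4. Bath (mM): 140 NaCl, 5 KCl, 2 CaCl2, 1 MgCl2, 10 glucose, 10 HEPES, pH 7.4. Bath with 0.1% DMSO applied before 10 μM test compound. Inhibition ratios compared by unpaired t-test, n = 5.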

Kir4.1 = molecular target: T2, Kir4.1 (Homo sapiens, UniProt P78508); assay: whole-cell patch-clamp, off-target channel, 10 μM compound; type: cell-based; conditions: vs 0.1% DMSO
T2 sequence (P78508 1-379): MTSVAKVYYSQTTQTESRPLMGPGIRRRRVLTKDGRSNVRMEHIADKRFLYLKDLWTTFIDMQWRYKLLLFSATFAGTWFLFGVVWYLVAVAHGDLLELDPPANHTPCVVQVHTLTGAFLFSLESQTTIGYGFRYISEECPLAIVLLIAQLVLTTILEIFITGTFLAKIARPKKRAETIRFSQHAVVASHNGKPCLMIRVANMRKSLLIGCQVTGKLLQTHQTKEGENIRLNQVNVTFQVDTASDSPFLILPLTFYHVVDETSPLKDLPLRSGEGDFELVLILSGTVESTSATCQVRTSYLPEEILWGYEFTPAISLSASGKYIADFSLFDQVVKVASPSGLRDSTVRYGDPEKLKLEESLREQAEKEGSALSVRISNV
How it was run: as §1

mouse Otop2 (mOtop2) = molecular target: T3, mouse Otop2 (mOtop2) (Mus musculus, UniProt Q80SX5); assay: whole-cell patch-clamp, pH 5.5-evoked currents; type: cell-based; conditions: 10 μM
T3 sequence (Q80SX5 1-563): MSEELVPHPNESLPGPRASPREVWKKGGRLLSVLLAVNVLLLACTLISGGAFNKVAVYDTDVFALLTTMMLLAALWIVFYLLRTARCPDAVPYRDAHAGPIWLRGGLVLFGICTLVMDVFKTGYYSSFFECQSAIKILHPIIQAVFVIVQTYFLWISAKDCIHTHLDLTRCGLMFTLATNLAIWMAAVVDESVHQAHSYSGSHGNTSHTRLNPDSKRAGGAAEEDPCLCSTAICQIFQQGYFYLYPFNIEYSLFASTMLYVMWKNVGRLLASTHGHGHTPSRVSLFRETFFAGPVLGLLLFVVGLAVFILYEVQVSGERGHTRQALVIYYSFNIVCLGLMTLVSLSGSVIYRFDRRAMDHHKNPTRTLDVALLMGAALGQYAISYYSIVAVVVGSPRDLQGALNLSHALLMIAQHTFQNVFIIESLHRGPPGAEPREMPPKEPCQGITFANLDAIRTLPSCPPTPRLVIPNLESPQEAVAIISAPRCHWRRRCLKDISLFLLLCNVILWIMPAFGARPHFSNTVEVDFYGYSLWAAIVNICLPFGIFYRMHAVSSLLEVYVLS
How it was run: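 Channel plasmid (2.5 μg) was co-transfected with EGFP plasmid (0.5 μg) using Lipofectamine 2000 into PAC-knockout HEK293T cells. Whole-cell recording 16–24 h after seeding, with Cs-aspartate pipette solution (pH 7.3). Currents evoked by pH 5.5 bath (160 mM NMDG-Cl, 2 mM CaCl2, 10 mM MES); test compound 10 μM.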

KV2.1 = assay: whole-cell patch-clamp, off-target channel, 10 μM compound; type: cell-based, Mus musculus; conditions: for sensitivity of channel to compound: vs 0.1% DMSO
How it was run: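 KV channels in transiently transfected HEK293T cells, whole-cell. Pipette (mM): 140 KCl, 2.5 MgCl2, 11 EGTA, 10 HEPES, pH 7.4. Bath (mM): 145 NaCl, 2.8 KCl, 2 CaCl2, 1 MgCl2, 10 glucose, 10 HEPES, pH 7.4. 0.1% DMSO bath applied, then 10 μM test compound. DMSO vs compound inhibition ratio compared by unpaired t-test, n = 5.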

Sequence of NaV1.3 (P08104 whole entry): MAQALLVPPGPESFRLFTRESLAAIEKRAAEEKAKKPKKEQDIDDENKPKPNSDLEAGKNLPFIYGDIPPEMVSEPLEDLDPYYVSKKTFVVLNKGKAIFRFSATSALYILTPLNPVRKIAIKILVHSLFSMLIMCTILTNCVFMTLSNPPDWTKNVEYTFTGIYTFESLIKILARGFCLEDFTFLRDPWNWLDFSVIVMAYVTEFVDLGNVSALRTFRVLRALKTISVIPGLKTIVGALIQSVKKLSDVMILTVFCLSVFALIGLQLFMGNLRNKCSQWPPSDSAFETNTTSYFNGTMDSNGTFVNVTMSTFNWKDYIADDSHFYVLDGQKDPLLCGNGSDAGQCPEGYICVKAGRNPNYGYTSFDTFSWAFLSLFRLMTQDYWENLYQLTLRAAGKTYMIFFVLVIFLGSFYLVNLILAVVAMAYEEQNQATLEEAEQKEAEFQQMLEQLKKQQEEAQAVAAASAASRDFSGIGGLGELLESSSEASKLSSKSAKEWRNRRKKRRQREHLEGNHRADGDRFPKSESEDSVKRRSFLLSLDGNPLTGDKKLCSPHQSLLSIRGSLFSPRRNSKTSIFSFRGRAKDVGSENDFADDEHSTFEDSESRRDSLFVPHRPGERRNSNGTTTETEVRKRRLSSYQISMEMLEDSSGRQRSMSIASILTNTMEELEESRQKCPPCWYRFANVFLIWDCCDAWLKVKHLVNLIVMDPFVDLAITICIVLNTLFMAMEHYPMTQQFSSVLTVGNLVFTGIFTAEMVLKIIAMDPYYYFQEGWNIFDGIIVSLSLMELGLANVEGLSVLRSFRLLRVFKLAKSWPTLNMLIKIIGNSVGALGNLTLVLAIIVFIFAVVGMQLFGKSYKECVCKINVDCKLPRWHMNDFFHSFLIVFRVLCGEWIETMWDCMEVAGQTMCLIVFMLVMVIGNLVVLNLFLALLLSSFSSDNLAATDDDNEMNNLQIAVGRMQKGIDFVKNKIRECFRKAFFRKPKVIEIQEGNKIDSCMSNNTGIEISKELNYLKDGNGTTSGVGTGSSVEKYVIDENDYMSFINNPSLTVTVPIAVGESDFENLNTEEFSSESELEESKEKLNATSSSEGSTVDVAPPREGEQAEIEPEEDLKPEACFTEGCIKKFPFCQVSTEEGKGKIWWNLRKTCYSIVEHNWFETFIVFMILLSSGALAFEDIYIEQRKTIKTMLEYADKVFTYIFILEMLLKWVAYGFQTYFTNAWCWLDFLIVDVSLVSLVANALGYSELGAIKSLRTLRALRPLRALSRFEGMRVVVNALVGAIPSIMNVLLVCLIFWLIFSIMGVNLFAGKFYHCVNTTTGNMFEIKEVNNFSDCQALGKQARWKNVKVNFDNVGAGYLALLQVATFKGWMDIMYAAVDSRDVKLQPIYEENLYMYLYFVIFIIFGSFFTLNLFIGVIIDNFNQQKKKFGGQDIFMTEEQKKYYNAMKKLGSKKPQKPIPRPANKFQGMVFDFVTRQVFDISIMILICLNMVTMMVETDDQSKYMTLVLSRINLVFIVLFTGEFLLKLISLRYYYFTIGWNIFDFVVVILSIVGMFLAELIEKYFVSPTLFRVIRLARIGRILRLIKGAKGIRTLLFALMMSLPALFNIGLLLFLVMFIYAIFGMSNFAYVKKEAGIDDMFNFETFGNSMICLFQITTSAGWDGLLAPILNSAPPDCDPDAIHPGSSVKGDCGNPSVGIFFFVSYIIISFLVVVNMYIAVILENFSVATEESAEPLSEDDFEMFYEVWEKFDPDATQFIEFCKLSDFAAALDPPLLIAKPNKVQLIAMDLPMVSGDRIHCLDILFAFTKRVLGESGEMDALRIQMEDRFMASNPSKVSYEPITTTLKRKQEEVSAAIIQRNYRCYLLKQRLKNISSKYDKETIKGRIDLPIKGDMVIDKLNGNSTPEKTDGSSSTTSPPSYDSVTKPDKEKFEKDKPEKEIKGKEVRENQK

SMILES	sensitivity of channel to compound (Kir1.1)	sensitivity of channel to compound (NaV1.3)	sensitivity of channel to compound (Kir4.1)	effect on pH 5.5-evoked mOtop2 currents (mouse Otop2 (mOtop2))	inhibition ratio (KV2.1) [%]	sensitivity of channel to compound (KV2.1)
Cc1ccc(C(=O)Nc2ccc3ccccc3c2)o1 [MFaN, 5-methyl-N-2-naphthyl-2-furamide]	completely resistant	completely resistant	completely resistant	did not affect	20.0	–
Cc1cc(NC(=O)c2ccc(Br)o2)ccc1NC(=O)c1ccco1 [B2FAMP, 5-Bromo-N-[4-(2-furoylamino)-3-methylphenyl]-2-furamide]	completely resistant	completely resistant	completely resistant	did not affect	–	completely resistant
CC(C)c1noc2ncc(C(=O)c3ccccc3O)cc12 [HIMOP, (2-hydroxyphenyl)-(3-propan-2-yl-5-isoxazolo[5,4-b]pyridinyl)methanone]	completely resistant	completely resistant	completely resistant	did not affect	–	completely resistant
